From PubChem
Shown are actives, neighbours in structure and some others; about 3.3% of the full set was active somewhere.
Arr AP2 block – inhibitors of human beta-arrestin and AP2 interaction. inhibition, % at 10 µM. FITC-arrestin peptide / GST-AP2 beads, flow cytometry; AP2 beta2 appendage carries R879A mutation. actives 0.31% (n = 340,000). AID 504490;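 active = inhibition above a set limit, near 3 SD of compounds lacking own fluorescence, cut at about 54% in these data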
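Test system: GST-tagged AP2 beta2-adaptin appendage (R879A) on 4 µm glutathione beads; also added: fluorescein-tagged arrestin peptide at 50 nM final; timing: 12 min plus 1 h, RT; signal: flow cytometry, FL1 (488/535 nm); read-out: percent drop in bead-associated FITC signal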
Myeloid diff 2 – compounds promoting myeloid differentiation. ER-HoxA9 myeloid progenitors, lysozyme-GFP differentiation, flow cytometry. calls only at 10 µM. actives 1% (n = 360,000). AID 624256;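 active = normalized GFP-positive differentiation at or above the plate's own cutoff, the solvent-only control mean plus 3 SD; inconclusive = no clear call, values can overlap the other calls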;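 note: cells exposed to compound for four days before flow analysis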
ABCB6 inh MLPCN – blocks the human ABCB6 transporter; Q9NP58; K562-ABCB6 porphyrin accumulation, flow cytometry, 1 h; stronger effect = lower value; fluorescence ratio to DMSO, % at 10 µM; actives 0.19% (n = 360,000); AID 602162;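 active = fluorescence ratio to DMSO below 75%, the collection mean minus 3 SD; inconclusive = too few cells collected in the well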;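 note: signal is porphyrin accumulated inside mitochondria; lower ratio means ABCB6 inhibition with less porphyrin fluorescence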
Target sequence (Q9NP58 whole entry, looked up): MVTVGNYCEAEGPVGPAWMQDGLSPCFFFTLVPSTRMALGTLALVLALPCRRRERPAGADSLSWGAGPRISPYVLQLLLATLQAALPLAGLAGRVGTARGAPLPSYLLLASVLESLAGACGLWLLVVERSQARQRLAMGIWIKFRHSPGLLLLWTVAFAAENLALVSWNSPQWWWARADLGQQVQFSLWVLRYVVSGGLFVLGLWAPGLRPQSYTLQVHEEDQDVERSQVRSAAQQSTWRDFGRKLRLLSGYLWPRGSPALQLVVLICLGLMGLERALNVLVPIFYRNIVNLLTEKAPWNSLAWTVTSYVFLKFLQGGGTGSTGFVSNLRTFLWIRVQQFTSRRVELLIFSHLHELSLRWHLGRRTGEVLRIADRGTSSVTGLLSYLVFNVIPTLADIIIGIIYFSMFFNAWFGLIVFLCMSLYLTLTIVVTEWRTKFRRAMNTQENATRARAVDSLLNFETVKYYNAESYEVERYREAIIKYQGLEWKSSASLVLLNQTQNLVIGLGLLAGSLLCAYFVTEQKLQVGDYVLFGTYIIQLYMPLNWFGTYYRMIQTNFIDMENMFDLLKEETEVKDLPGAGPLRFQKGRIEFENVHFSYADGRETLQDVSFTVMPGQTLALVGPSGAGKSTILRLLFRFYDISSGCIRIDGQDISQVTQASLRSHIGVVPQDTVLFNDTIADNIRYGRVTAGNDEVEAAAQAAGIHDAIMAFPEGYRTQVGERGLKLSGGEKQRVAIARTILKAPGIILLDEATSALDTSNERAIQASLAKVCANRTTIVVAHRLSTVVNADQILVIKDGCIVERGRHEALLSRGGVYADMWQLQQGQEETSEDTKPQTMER
CendR NRP1 mod – modulators of CendR peptide binding to human neuropilin-1; AID 602438; inhibition, % at 25 µM; actives 0.85% (n = 360,000); FAM-RPARPAR peptide binding to NRP-1, fluorescence polarization;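 active = inhibition or corrected inhibition above about 18%, plus a signal ratio from 0.5 to 1.5, limit read from the data, passing the limit was not always enough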
Exocytosis inh – blocks lytic granule exocytosis; actives 0.66% (n = 360,000); TALL-104 LAMP-1 surface exposure, flow cytometry; cells stimulated with thapsigargin and PMA; AID 651702; inhibition, % at 10 µM;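 active = inhibition above about 55%, limit read from the data; inconclusive = no clear call, values can overlap the other calls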
ATG4B inhibitor – inhibitors of human ATG4B cysteine protease. Q9Y4P1. ATG4B cleavage of LC3-PLA2, NBD-HPC fluorescence, 1 h. inhibition, % at 8.33 µM. actives 0.51% (n = 340,000). AID 504462; in the data active = inhibition above about 40%
Of the large screens only hits and unclear results are named; the others gave an inactive call.

C[C@H](NC(N)=O)C(=O)OCC(=O)Nc1ccc(OC(F)F)cc1	none
COc1ccc(-c2csc(Nc3ccc(Oc4ccccc4)cc3)n2)cc1	none (no result: Arr AP2 block, ATG4B inhibitor)
CCOC(=O)c1oc2ccc(CNCCO)c(Cl)c2c1C	none
O=S(=O)(NCc1cn2ccsc2n1)c1ccc(Oc2ccccc2)cc1	Myeloid diff 2 active
O=C(/C=C/c1ccc([N+](=O)[O-])s1)N1CCCCC1	Myeloid diff 2 inconclusive
Cc1cc(C)cc(NC2=NCC(=O)N2Cc2ccccc2)c1	CendR NRP1 mod 35
CC1NC(=O)COC1c1ccccc1 (centres undefined)	none (no result: Arr AP2 block, ATG4B inhibitor)
COc1ccc(S(=O)(=O)N2CCOC2CNC(=O)C(=O)NCc2ccc3c(c2)OCO3)cc1 (centres undefined)	CendR NRP1 mod 23.4
COc1ccc(CNc2n[nH]c(NCc3ccc(OC)c(OC)c3)n2)cc1OC	CendR NRP1 mod 20
Cc1cc(N/N=C/c2ccc(Cl)cc2)nc(NCc2ccccc2)n1	none
COc1cccc(NC(=O)CSc2nc3ccccc3nc2N2CCOCC2)c1	none
O=C(CCCCCN1C(=O)c2ccccc2C1=O)NC1CCCC1	CendR NRP1 mod 24
CC(C)C[C@@H](CNC(=O)OC(C)(C)C)NC(=O)c1nc[nH]c1C(=O)N[C@@H](CC(C)C)C(=O)CNC[C@H](CC(C)C)NC(=O)c1nc[nH]c1C(=O)N[C@@H](Cc1c[nH]c2ccccc12)C(=O)OC(C)(C)C	CendR NRP1 mod 23
CC(C)Cn1c(=O)c(C(=O)Nc2ccncc2)c(O)c2ccccc21	Myeloid diff 2 active
Cc1cccc(N=N/C(=C\O)C(=O)c2ccc(Br)cc2)c1	Exocytosis inh 101.3
NC(=NC1CCCCC1)NS(=O)(=O)c1ccccc1	none
CCOC(=O)N/N=C(/C)c1cccc(-n2cnnn2)c1	none
Cc1cc(OCC(=O)NC2CC(C)(C)NC(C)(C)C2)c2c(C)c(C)c(=O)oc2c1	none
Cc1cc(S(=O)(=O)NCC(c2ccc3c(c2)OCO3)N2CCOCC2)ccc1F (centres undefined)	CendR NRP1 mod 24
COc1cccc(-c2cc(=O)[nH][nH]2)c1	none
COC(C[C@H]1O[C@@H]1[C@H](O)COCc1ccccc1)OC	Myeloid diff 2 active
COCCCNC1=C(Cl)C(=O)c2ccccc2C1=O	Exocytosis inh 56.2
Cc1cnccc1CNC(=O)CC1C(=O)NCCN1CC(C)(C)C (centres undefined)	CendR NRP1 mod 26.5
NS(=O)(=O)c1ccc(CCNC(=O)c2cc([N+](=O)[O-])ccc2N2CCCCC2)cc1	none
COc1ccc(C(=O)NCCc2cccc(Cl)c2)cc1OC1CCN(C(C)=O)CC1	none
O=C(CC[C@H]1O[C@@H](n2cnc3c(NC(=O)c4ccccc4)ncnc32)[C@H](O)[C@@H]1O)NCC(F)(F)F	CendR NRP1 mod 19.8 (no result: Arr AP2 block, ATG4B inhibitor)
Nc1ccc(N2CCCC2)c(S(=O)(=O)Nc2cccc(C(F)(F)F)c2)c1	Myeloid diff 2 active
Cc1ccc(CCNC(=O)C(C)n2nc(C)c3c(C)n(-c4ccccc4)nc3c2=O)cc1 (centres undefined)	none
Cc1ccc(C)c(S(=O)(=O)N2CCN(C(=O)Cc3ccccc3)CC2)c1	none
N#CC1=C(S)N(c2ccc(F)cc2)C2(CCCCC2)NC1=O	Exocytosis inh 81
CCCS(=O)(=O)NC(=O)C1(C)CCN(C(=O)c2nc(C)oc2C)C1 (centres undefined)	none (no result: Arr AP2 block, ATG4B inhibitor)
O=C(NCCn1cc(SCc2ccc(F)cc2)c2ccccc21)c1ccccc1F	Myeloid diff 2 active
CCCN(CC(=O)Nc1ccc(F)c(F)c1F)C(=O)Cn1c(=O)cnc2ccccc21	Myeloid diff 2 active
NC(=S)N=Nc1c(O)n(CCCl)c2ccc(Br)cc12	Exocytosis inh 78.0
O=P(O)(CCc1ccccc1)C(O)c1ccccc1 (centres undefined)	none
O=C(c1cc(COc2ccc(F)cc2Cl)on1)N1CCc2sccc2C1	none
COc1ccccc1-c1nnc(Nc2nc3c(OC)cccc3s2)o1	Myeloid diff 2 inconclusive
O=C(O)c1cc([N+](=O)[O-])c(NCc2cccnc2)c([N+](=O)[O-])c1	none
O=C(Oc1cccc(NC(=O)c2ccco2)c1)c1ccc(Br)c(S(=O)(=O)N2CCCCC2)c1	none
O=C(NCCCN1CCOCC1)c1ccc(Sc2ccc(Br)cc2)c([N+](=O)[O-])c1	Myeloid diff 2 active
O=C(COC(=O)c1cc(S(=O)(=O)N2CCOCC2)ccc1F)NCc1ccc2c(c1)OCO2	none
Cc1ccc(S(=O)(=O)NCc2ccc(C(=O)N3CCN(c4ccc([N+](=O)[O-])cc4)CC3)cc2)cc1	none
OCC1CCCN(C(=S)Nc2ccc(OC(F)F)cc2)C1 (centres undefined)	none
CCCc1c(Cc2cccc(F)c2)ncn1Cc1cccc(-c2ccccc2)c1	Myeloid diff 2 active (no result: Arr AP2 block, ABCB6 inh MLPCN, ATG4B inhibitor)
COC(=O)[C@H]1[C@H]2C[C@@H]3c4[nH]c5cc(OC)ccc5c4CCN3C[C@H]2C[C@@H](OC(=O)c2ccc(N)cc2)[C@@H]1OC	Myeloid diff 2 active
C/C(=N\N=c1/sc2ccccc2n1C)c1ccccn1	CendR NRP1 mod 26
Cc1nnc(NC(=O)c2ccccc2C(=O)O)s1	CendR NRP1 mod 35
O=C(CN(C(=O)CNS(=O)(=O)c1ccc(F)cc1)c1ccccc1F)NCc1ccco1	none
Cn1c(=O)c2cc(NC(=O)NCCc3ccccc3)ccc2n1Cc1ccc(F)cc1	none (no result: Arr AP2 block, ATG4B inhibitor)
O=C(Nc1cc(C(F)(F)F)ccc1N1CCCC1)C1CC(=O)N(Cc2ccccc2)C1 (centres undefined)	CendR NRP1 mod 23.7 (no result: Arr AP2 block, ATG4B inhibitor)
COC(=O)[C@]12CCCCC=C1N(CCC1=CCCCC1)C(=O)[C@H](CC(=O)NCC13CC4CC(CC(C4)C1)C3)C2	none (no result: Arr AP2 block, ATG4B inhibitor)
COc1cccc(NC(=O)CSc2nc(O)c(C)c(=O)n2-c2ccc(C)cc2)c1	CendR NRP1 mod 24
CCOc1ccc(OCc2ccc(C(=O)NC(C)(C)C)o2)cc1	none
CCOc1ccc(CN(C)CC(=O)Nc2ccc([N+](=O)[O-])cc2Cl)cc1	Myeloid diff 2 active
O=C(/C=C/c1ccc([N+](=O)[O-])s1)N1CCCC1	Myeloid diff 2 active
